Assay results reported in article PMC6679956 (Journal of medicinal chemistry, 2019).

Tests used:
[1] = Peptide helicity by CD spectroscopy; format: physicochemical
In short: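 Test peptides at 100 μM in 5 mM sodium phosphate, pH 7.4, equilibrated at 10, 15, 20, 25 and 30 °C. Spectra recorded from 180 to 260 nm: 0.1 nm step, 50 nm/s, five accumulations, 1 s response, 5 nm bandwidth, 0.1 cm path. α-Helical content calculated from previously reported equations. Triplicate analyses per peptide.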

m^7GDP-bound eIF4E = m^7GDP-bound eIF4E (Homo sapiens, UniProt P06730); experiment: SPR binding kinetics of peptides to immobilized eIF4E
Chain of m^7GDP-bound eIF4E (P06730 whole entry): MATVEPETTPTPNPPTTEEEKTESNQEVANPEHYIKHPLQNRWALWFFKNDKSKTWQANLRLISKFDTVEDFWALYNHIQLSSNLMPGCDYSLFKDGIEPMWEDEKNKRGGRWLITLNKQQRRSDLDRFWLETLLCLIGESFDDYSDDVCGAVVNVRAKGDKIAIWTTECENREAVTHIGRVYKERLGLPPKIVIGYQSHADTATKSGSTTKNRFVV

[2] = SPR, 25 °C, 1.0 M versus 225 mM salt

CC[C@H](C)[C@H](NC(=O)[C@H](CCCNC(=N)N)NC(=O)[C@@H](NC(=O)CNC(C)=O)[C@@H](C)O)C(=O)N[C@H](C(=O)N[C@@H](Cc1ccc(O)cc1)C(=O)N[C@@H](CC(=O)O)C(=O)N[C@@H](CCCNC(=N)N)C(=O)N[C@@H](CCCCN)C(=O)N[C@@H](Cc1ccccc1)C(=O)N[C@@H](CC(C)C)C(=O)N[C@@H](CCSC)C(=O)N[C@@H](CCC(=O)O)C(=O)N[C@@H](CS)C(=O)N[C@@H](CCCNC(=N)N)C(=O)N[C@@H](CC(N)=O)C(N)=O)[C@@H](C)CC [4E-BP1]
helicity over the temperatures tested ([1]; 100 μM, 10 to 30 °C): 15–19% | helicity in the presence of TFE ([1]; 5 mM sodium phosphate buffer pH 7.4, 25 °C, 100 μM peptide, with 2,2,2-trifluoroethanol): 37%

Ac-KKRYSREQLLGL-NH2 [Linear sTIP-04]
fold decrease in Kd with increasing salt concentration (m^7GDP-bound eIF4E; [2]): 4 fold | fold decrease in kd with increasing salt concentration (m^7GDP-bound eIF4E; [2]): 48 fold | kon (m^7GDP-bound eIF4E; pH 7.5, read-out: association rate ka): 2e+06 ± 100000 M⁻¹ s⁻¹ | koff (m^7GDP-bound eIF4E; pH 7.5, read-out: dissociation rate kd): 0.123 ± 0.014 s⁻¹

CC(=O)N[C@@H](CCCCN)C(=O)N[C@@H](CCCCN)C(=O)N[C@@H](CCCNC(=N)N)C(=O)N[C@@H](Cc1ccc(O)cc1)C(=O)N[C@@H](CC(=O)O)C(=O)N[C@@H](CCCNC(=N)N)C(=O)N[C@@H](CCC(=O)O)C(=O)N[C@@H](Cc1ccccc1)C(=O)N[C@@H](CC(C)C)C(=O)N[C@@H](CC(C)C)C(=O)NCC(=O)N[C@@H](Cc1ccccc1)C(=O)N[C@@H](CCC(N)=O)C(=O)N[C@@H](Cc1ccccc1)C(N)=O [eIF4G]
kd with increasing salt concentration (m^7GDP-bound eIF4E; SPR, 25 °C, running buffer salt 225 to 1000 mM): 0.046 to 0.27 s⁻¹ | kinetic advantage (ka) of eIF4G peptide over both 4E-BP1 peptides (m^7GDP-bound eIF4E; SPR, at most temperatures, particularly the higher ones): ~ 2 fold
